Measurements reported in ChEMBL document CHEMBL4680103, “In Vitro and in Vivo Anti-Trypanosoma cruzi Activity of New Arylamine Mannich Base-Type Derivatives” (J Med Chem, 2016).
Active and inactive are the calls of the source. The rule behind the calls is not given here.

How the values were obtained:
Trypanosoma cruzi [1] = test: Antitrypanosomal activity against Trypanosoma cruzi Tulahuen epimastigote forms incubated for 72 hrs by hemocytometry; type: functional, organism-based
Summary of the method: (§1)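 Epimastigotes grown in MTL medium with 10% inactivated FBS at 28 °C. Compounds were dissolved in DMSO (0.01% v/v) and added at 0.1–100 µM for 72 h. Parasites were counted in a Neubauer chamber. IC50 (50% growth inhibition) was derived by linear regression of Kc values. Values are averages of four determinations.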

Trypanosoma cruzi [2] = test: Antitrypanosomal activity against Trypanosoma cruzi SN3 epimastigote forms incubated for 72 hrs by hemocytometry; type: functional, organism-based; details: SN3, 72 h; summary of the method: as §1
Trypanosoma cruzi [3] = test: Antitrypanosomal activity against Trypanosoma cruzi SN3 amastigote forms infected in African green monkey Vero cells incubated for 72 hrs by Giemsa staining based micrscopy; type: functional, organism-based
Summary of the method: (§2)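 Vero cells (RPMI, 10% inactivated FBS, 37 °C, 5% CO2) were seeded at 1×10^4/well on coverslips and cultured 2 days. They were infected 24 h with metacyclic forms at 10:1. After washing off free parasites, drugs were added at 0.1–100 µM for 72 h. Slides were methanol-fixed and Giemsa-stained; amastigotes were counted in 200 host cells versus untreated. IC50 was calculated.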

Trypanosoma cruzi [4] = test: Antitrypanosomal activity against Trypanosoma cruzi SN3 trypomastigote froms infected in mouse blood incubated for 24 hrs by Neubauer chamber based assay; type: functional, organism-based
Summary of the method: (§3)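 Mouse blood taken at peak parasitemia (day 7) was diluted with uninfected blood to 4×10^6 trypomastigotes/mL, then 1:2 in RPMI 1640. Drugs from DMSO stocks were added at 1, 10, 25, 50 and 100 µM and incubated 24 h at 4–8 °C. Parasites were counted in a Neubauer chamber in triplicate. IC50 was calculated versus control.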

Vero = test: Cytotoxicity in African green monkey Vero cells incubated for 72 hrs; type: cell-based; details: Chlorocebus sabaeus
Trypanosoma cruzi [5] = test: Antitrypanosomal activity against Trypanosoma cruzi Tulahuen trypomastigote froms infected in mouse blood incubated for 24 hrs by Neubauer chamber based assay; type: functional, organism-based; summary of the method: as §3
[6] = Selectivity index, ratio of IC50 for cytotoxicity in African green monkey Vero cells to IC50 for antitrypanosomal activity against Trypanosoma cruzi […] epimastigote forms
Trypanosoma cruzi [7] = test: Antitrypanosomal activity against Trypanosoma cruzi Arequipa trypomastigote froms infected in mouse blood incubated for 24 hrs by Neubauer chamber based assay; type: functional, organism-based; summary of the method: as §3
Trypanosoma cruzi [8] = test: Antitrypanosomal activity against Trypanosoma cruzi Tulahuen amastigote forms infected in African green monkey Vero cells incubated for 72 hrs by Giemsa staining based micrscopy; type: functional, organism-based; summary of the method: as §2
Trypanosoma cruzi [9] = test: Antitrypanosomal activity against Trypanosoma cruzi Arequipa epimastigote forms incubated for 72 hrs by hemocytometry; type: functional, organism-based; summary of the method: as §1
Trypanosoma cruzi [10] = test: Antitrypanosomal activity against Trypanosoma cruzi Arequipa amastigote forms infected in African green monkey Vero cells incubated for 72 hrs by Giemsa staining based micrscopy; type: functional, organism-based; summary of the method: as §2
[11] = Selectivity index, ratio of IC50 for cytotoxicity in African green monkey Vero cells to IC50 for antitrypanosomal activity against Trypanosoma cruzi […] amastigote forms; type: toxicity, cell-based; details: read-out: Ratio IC50
Trypanosoma cruzi [12] = test: Antitrypanosomal activity against Trypanosoma cruzi Arequipa trypomastigotes infected in BALB/c mouse assessed as reduction in splenomegaly by measuring weight percent of spleens […] at 100 mg/kg, po dosed on alternating days (7 to 15 days post infection) by PCR analysis (reference value: 1.603%); type: functional
Trypanosoma cruzi [13] = test: Antitrypanosomal activity against Trypanosoma cruzi Arequipa trypomastigotes infected in BALB/c mouse assessed as reduction in parasitemia level in adipose tissue measured during acute phase (days 0 to 40 post infection) at 100 mg/kg, po dosed on alternating days (7 to 15 days post infection) by PCR analysis; type: functional, organism-based
Trypanosoma cruzi [14] = test: Antitrypanosomal activity against Trypanosoma cruzi Arequipa trypomastigotes infected in BALB/c mouse assessed as reduction in parasitemia level in lung measured during acute phase (days 0 to 40 post infection) at 100 mg/kg, po dosed on alternating days (7 to 15 days post infection) by PCR analysis; type: functional, organism-based
[15] = molecular target: T1, Superoxide dismutase [Cu-Zn] (Homo sapiens, UniProt P00441); test: Inhibition of human erythrocyte CuZn-SOD by NBT dye based spectrophotometry
T1 sequence (P00441 whole entry): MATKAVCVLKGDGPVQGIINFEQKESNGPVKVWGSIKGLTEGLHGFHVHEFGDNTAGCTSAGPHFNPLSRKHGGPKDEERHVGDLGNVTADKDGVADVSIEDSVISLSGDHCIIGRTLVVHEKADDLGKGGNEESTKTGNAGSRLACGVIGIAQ
Summary of the method: (§4)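 Fe-SOD source: Arequipa epimastigote homogenate (STE buffer pH 7.8, sonication, centrifugation, supernatant; protein by Bradford); CuZn-SOD was commercial human erythrocyte enzyme. Activity was measured as NBT reduction by superoxide in 50 mM potassium phosphate pH 7.8, with compounds at 5 concentrations (1–100 µM). A560 was read before and after 10 min under lamp light with stirring. Three rate determinations; Newman–Keuls test.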

Trypanosoma cruzi [16] = test: Antitrypanosomal activity against Trypanosoma cruzi Arequipa trypomastigotes infected in BALB/c mouse assessed as reduction in parasitemia level in heart measured during acute phase (days 0 to 40 post infection) at 50 to 100 mg/kg, po dosed on alternating days (7 to 15 days post infection) by PCR analysis; type: functional, organism-based; details: dose 50-100 mg/kg
Trypanosoma cruzi [17] = test: Antitrypanosomal activity against Trypanosoma cruzi Arequipa trypomastigotes infected in BALB/c mouse assessed as reduction in parasitemia measured during acute phase (days 0 to 40 post infection) at 50 to 100 mg/kg, po dosed on alternating days (7 to 15 days post infection); type: functional, organism-based; details: dose 50-100 mg/kg
Summary of the method: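 Female BALB/c mice (8–10 weeks, 25–30 g; groups of six) were infected i.p. with 5×10^5 Arequipa blood trypomastigotes. Dosing was oral, 50 or 100 mg/kg/day, on 5 alternating days (days 7–15 pi), alongside untreated and reference-drug groups. Parasitemia was counted in 5 µL mandibular-vein blood by Neubauer chamber through day 40 pi. Data are means ± SD of six mice.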

Trypanosoma cruzi [18] = test: Antitrypanosomal activity against Trypanosoma cruzi Arequipa trypomastigotes infected in BALB/c mouse assessed as parasitemia re-activation level measured during chronic phase ( day 90 post infection) at 100 mg/kg, po dosed on alternating days (7 to 15 days post infection) relative to acute phase infection (reference value: […]%); type: functional
Trypanosoma cruzi [19] = test: Antitrypanosomal activity against Trypanosoma cruzi Arequipa trypomastigotes infected in BALB/c mouse assessed as reduction in mouse mortality measured during acute phase (days 0 to 40 post infection) at 50 to 100 mg/kg, po dosed on alternating days (7 to 15 days post infection); type: functional, organism-based; details: dose 50-100 mg/kg
[20] = Inhibition of Trypanosoma cruzi Arequipa Fe-SOD by NBT dye based spectrophotometry; summary of the method: as §4
[21] = molecular target: T1, Superoxide dismutase [Cu-Zn]; test: Inhibition of human erythrocyte CuZn-SOD at 50 uM by NBT dye based spectrophotometry; summary of the method: as §4
Trypanosoma cruzi [22] = test: Antitrypanosomal activity against Trypanosoma cruzi Arequipa trypomastigotes infected in BALB/c mouse assessed as reduction in parasitemia level in brain measured during acute phase (days 0 to 40 post infection) at 100 mg/kg, po dosed on alternating days (7 to 15 days post infection) by PCR analysis; type: functional, organism-based
Trypanosoma cruzi [23] = test: Antitrypanosomal activity against Trypanosoma cruzi infected in African green monkey Vero cells assessed as reduction in number of trypomastigotes measured up to 10 days by Giemsa staining based hemocytometry; type: functional; details: time day <=10
Summary of the method: (§5)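 Vero cells infected with metacyclic forms (10:1) were exposed to one concentration per compound immediately after infection for 12 h at 37 °C, 5% CO2. After washing, cultures were kept 10 days with fresh medium every 48 h. Every 48 h, % infected cells and amastigotes per infected cell (200 Giemsa-stained cells) and medium trypomastigotes (Neubauer) were scored. Means of three experiments.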

Trypanosoma cruzi [24] = test: Antitrypanosomal activity against Trypanosoma cruzi Arequipa trypomastigotes infected in BALB/c mouse assessed as reduction in parasitemia level in heart measured during acute phase (days 0 to 40 post infection) at 100 mg/kg, po dosed on alternating days (7 to 15 days post infection) by PCR analysis; type: functional, organism-based
Trypanosoma cruzi [25] = test: Antitrypanosomal activity against Trypanosoma cruzi Arequipa trypomastigotes infected in BALB/c mouse assessed as reduction in parasitemia level in muscle measured during acute phase (days 0 to 40 post infection) at 100 mg/kg, po dosed on alternating days (7 to 15 days post infection) by PCR analysis; type: functional, organism-based
Trypanosoma cruzi [26] = test: Inhibition of Trypanosoma cruzi Arequipa Fe-SOD at 50 uM by NBT dye based spectrophotometry; summary of the method: as §4
Trypanosoma cruzi [27] = test: Antitrypanosomal activity against Trypanosoma cruzi infected in African green monkey Vero cells assessed as reduction in number of amastigotes per infected cell measured up to 10 days by Giemsa staining based hemocytometry; type: functional; details: time day <=10; summary of the method: as §5
Trypanosoma cruzi [28] = test: Antitrypanosomal activity against Trypanosoma cruzi Arequipa trypomastigotes infected in BALB/c mouse assessed as reduction in parasitemia level in bone marrow measured during acute phase (days 0 to 40 post infection) at 100 mg/kg, po dosed on alternating days (7 to 15 days post infection) by PCR analysis; type: functional, organism-based
Trypanosoma cruzi [29] = test: Antitrypanosomal activity against Trypanosoma cruzi Arequipa trypomastigotes infected in BALB/c mouse assessed as reduction in parasitemia level in stomach measured during acute phase (days 0 to 40 post infection) at 100 mg/kg, po dosed on alternating days (7 to 15 days post infection) by PCR analysis; type: functional, organism-based
Trypanosoma cruzi [30] = test: Antitrypanosomal activity against Trypanosoma cruzi Arequipa trypomastigotes infected in BALB/c mouse assessed as reduction in splenomegaly by measuring weight percent of spleens […] at 50 mg/kg, po dosed on alternating days (7 to 15 days post infection) by PCR analysis (reference value: 1.603%); type: functional; design: scale not given: the % may be the effect or the level left
Trypanosoma cruzi [31] = test: Antitrypanosomal activity against Trypanosoma cruzi infected in African green monkey Vero cells assessed as reduction in infection rate measured up to 10 days by Giemsa staining based hemocytometry; type: functional; details: time day <=10; summary of the method: as §5
Trypanosoma cruzi [32] = test: Antitrypanosomal activity against Trypanosoma cruzi Arequipa trypomastigotes infected in BALB/c mouse assessed as reduction in parasitemia level in esophagus measured during acute phase (days 0 to 40 post infection) at 100 mg/kg, po dosed on alternating days (7 to 15 days post infection) by PCR analysis; type: functional, organism-based
[33] = molecular target: T1, Superoxide dismutase [Cu-Zn]; test: Inhibition of human erythrocyte CuZn-SOD at 100 uM by NBT dye based spectrophotometry; summary of the method: as §4
Trypanosoma cruzi [34] = test: Inhibition of Trypanosoma cruzi Arequipa Fe-SOD at <50 uM by NBT dye based spectrophotometry; details: dose microM <50; summary of the method: as §4

SMILES	IC50 (Trypanosoma cruzi [1]) [µM]	IC50 (Trypanosoma cruzi [2]) [µM]	IC50 (Trypanosoma cruzi [3]) [µM]	IC50 (Trypanosoma cruzi [4]) [µM]	IC50 (Vero) [µM]	IC50 (Trypanosoma cruzi [5]) [µM]	IC50 (Trypanosoma cruzi [7]) [µM]	IC50 (Trypanosoma cruzi [8]) [µM]	IC50 (Trypanosoma cruzi [9]) [µM]	IC50 (Trypanosoma cruzi [10]) [µM]	Spleen weight percent (Trypanosoma cruzi [12]) [%]	Activity (Trypanosoma cruzi [13])	Activity (Trypanosoma cruzi [14])	Activity (Trypanosoma cruzi [16])	Activity (Trypanosoma cruzi [17])	Activity (Trypanosoma cruzi [18]) [%]	Activity (Trypanosoma cruzi [19])	IC50 [20] [µM]	Activity (Trypanosoma cruzi [22])	inhibition (INH) (Trypanosoma cruzi [23]) [%]	other results
O=C(CCN1CCN(c2cccc(C(F)(F)F)c2)CC1)c1ccsc1	28	12.8	5.7	4.6	4.8	22.3	26.8	20.2	28	18.6	–	–	–	–	–	–	–	–	–	–	selectivity ratio [6]: 1; selectivity ratio [11]: 1
O=C(CCN1CCN(c2ccc([N+](=O)[O-])cc2)CC1)c1csc2ccccc12	35.5	41.4	20.7	18.6	1710	0.5	35.9	19.8	77.7	11.7	0.729	Active	Active	Active	Active	0	Active	7.8	Active	59	IC50 [15]: 46.6 µM; inhibition [21]: 100%; Activity (Trypanosoma cruzi [24]): Active; Activity (Trypanosoma cruzi [25]): Active; inhibition (Trypanosoma cruzi [26]): 100%; inhibition (INH) (Trypanosoma cruzi [27]): 45%; Activity (Trypanosoma cruzi [28]): Active; Activity (Trypanosoma cruzi [29]): Active; Activity (Trypanosoma cruzi [30]): 1.174%; inhibition (INH) (Trypanosoma cruzi [31]): 59%; Activity (Trypanosoma cruzi [32]): Active
O=C(CCN1CCN(c2ccc([N+](=O)[O-])cc2C(F)(F)F)CC1)c1csc2ccccc12	50.3	179	72.9	33	2850	2.5	20.3	22.8	26	10.8	0.892	Active	Active	Active	Active	0	Active	71.1	Active	64	inhibition [33]: inactive; inhibition (Trypanosoma cruzi [34]): 100%; Activity (Trypanosoma cruzi [24]): Active; Activity (Trypanosoma cruzi [25]): Active; inhibition (INH) (Trypanosoma cruzi [27]): 74%; Activity (Trypanosoma cruzi [28]): Active; Activity (Trypanosoma cruzi [29]): Active; Activity (Trypanosoma cruzi [30]): 1.171%; inhibition (INH) (Trypanosoma cruzi [31]): 76%; Activity (Trypanosoma cruzi [32]): Active
